Measurements reported in PMC9890135 (Molecular Cancer Therapeutics, 2022).

Legend:
CT26 tumors = test: CT26 syngeneic colorectal cancer survival model; type: in vivo, mice; conditions: XL092 30 mg/kg orally once a day, anti-PD-1 10 mg/kg every 3–4 days i.p.
In short: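 CT26 syngeneic mice randomised at ~90 mm3. Treatment: oral test compound 30 mg/kg once daily for 34 days, with or without anti-PD-1 antibody (10 mg/kg i.p. every 3–4 days for 5 weeks, diluted in sterile PBS), or vehicle. Animals sacrificed at tumour volume 2,500 mm3; survival analysed by Kaplan–Meier.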

TYRO3 = target: T1, TYRO3 (Homo sapiens, UniProt Q06418); test: Inhibition of receptor phosphorylation, ELISA, TYRO3-transfected 293A cells; type: cell-based
T1 sequence (Q06418 41-890): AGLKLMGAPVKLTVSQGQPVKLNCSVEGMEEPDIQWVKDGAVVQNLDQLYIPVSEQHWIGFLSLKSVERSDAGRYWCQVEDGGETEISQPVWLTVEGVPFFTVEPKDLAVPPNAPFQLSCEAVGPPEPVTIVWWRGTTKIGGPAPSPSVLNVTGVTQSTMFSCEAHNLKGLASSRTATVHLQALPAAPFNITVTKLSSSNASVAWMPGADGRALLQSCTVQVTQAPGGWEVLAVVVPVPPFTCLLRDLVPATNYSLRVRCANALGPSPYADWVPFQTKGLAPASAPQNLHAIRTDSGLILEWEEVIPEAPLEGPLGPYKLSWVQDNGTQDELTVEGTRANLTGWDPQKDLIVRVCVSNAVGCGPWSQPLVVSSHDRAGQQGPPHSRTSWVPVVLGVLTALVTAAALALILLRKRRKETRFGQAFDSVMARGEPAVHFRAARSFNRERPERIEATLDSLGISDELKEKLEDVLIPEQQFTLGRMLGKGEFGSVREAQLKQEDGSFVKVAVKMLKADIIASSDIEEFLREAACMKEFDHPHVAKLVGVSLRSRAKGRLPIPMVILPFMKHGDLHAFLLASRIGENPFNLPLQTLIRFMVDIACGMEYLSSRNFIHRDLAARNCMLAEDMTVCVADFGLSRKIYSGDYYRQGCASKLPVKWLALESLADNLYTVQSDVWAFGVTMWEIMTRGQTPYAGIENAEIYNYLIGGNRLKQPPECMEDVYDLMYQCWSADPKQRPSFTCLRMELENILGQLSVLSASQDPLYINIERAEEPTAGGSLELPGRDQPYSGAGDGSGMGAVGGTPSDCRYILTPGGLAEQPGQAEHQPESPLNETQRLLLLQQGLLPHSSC
In short: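 293A cells transfected with TYRO3 were serum-starved 3–24 h, then incubated 1 h in serum-free medium with serially diluted test compound. Receptor phosphorylation quantified by ELISA to derive IC50.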

CNC(=O)c1cc2c(Oc3ccc(NC(=O)C4(C(=O)Nc5ccc(F)cc5)CC4)cc3)ccnc2cc1OC [XL092]
survival to the end of the 34-day dosing regimen (CT26 tumors): 20% | IC50 (TYRO3): 306 ± 1.37 nM
